# Data published in ChEMBL document CHEMBL4190301, “Isolation, Structure Elucidition, and Immunosuppressive Activity of Diterpenoids from Ligularia fischeri” (J Nat Prod, 2017).
# pIC50: −log10 of the molar value. The source made the active and inactive calls. The rule behind the calls is not given here.
# Legend:
# HMy2.C1R [1] = assay: Immunosuppressive activity in human HMy2.C1R cells assessed as cell growth inhibition at 2.5 to 40 uM after 48 hrs by SRB assay; type: functional, cell-based
# Outline: (§1)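 Human B lymphoblast HMy2.CIR cells were seeded in 96-well plates in medium with 5% FBS. After 24 h, a plate was TCA-fixed as time zero (T0). Cells were then exposed to DMSO or compound at 2.5–40 μM for 48 h, fixed with 10% TCA and stained with 0.4% SRB in 1% HOAc. Bound dye was solubilized in 10 mM Trizma base and read at 540 nm. Percentage growth was calculated from T0, control and treated absorbances; mean ± SD, n = 3.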
# HMy2.C1R [2] = assay: […] in human HMy2.C1R cells at 2.5 to 40 uM after 48 hrs by SRB assay; type: functional, cell-based; outline: as §1
# HMy2.C1R [3] = assay: Immunosuppressive activity in human HMy2.C1R cells assessed as cell growth at 5 uM after 48 hrs by SRB assay relative to control; type: functional; outline: as §1
# HMy2.C1R [4] = assay: Immunosuppressive activity in human HMy2.C1R cells assessed as cell growth at 40 uM after 48 hrs by SRB assay relative to control; type: functional; outline: as §1
# HMy2.C1R [5] = assay: Immunosuppressive activity in human HMy2.C1R cells assessed as cell growth inhibition after 48 hrs by SRB assay
# HMy2.C1R [6] = assay: Immunosuppressive activity in human HMy2.C1R cells assessed as cell growth at 10 uM after 48 hrs by SRB assay relative to control; type: functional; outline: as §1
# HMy2.C1R [7] = assay: Immunosuppressive activity in human HMy2.C1R cells assessed as cell growth at 2.5 uM after 48 hrs by SRB assay relative to control; type: functional; outline: as §1
# HMy2.C1R [8] = assay: Immunosuppressive activity in human HMy2.C1R cells assessed as cell growth at 20 uM after 48 hrs by SRB assay relative to control; type: functional; outline: as §1
smiles,measurement,setting,value
COc1cc(/C=C/C(=O)OC[C@@]2(O)C[C@@]34CC[C@@H]5C(C)(C)CCC[C@@]5(C(=O)O)[C@@H]3CC[C@@H]2C4)ccc1O,inhibition,HMy2.C1R [1],inactive
C[C@]12CCC[C@]3(COC1=O)[C@@H]2CC[C@@]12C[C@@H](CC[C@]13O)[C@](C)(O)C2,Activity,HMy2.C1R [2],Dose-dependent effect
CC1(C)CCC[C@]2(C=O)[C@@H]1CC[C@@]13C[C@@H](CC[C@H]12)[C@](C)(O)C3,inhibition,HMy2.C1R [1],inactive
CC1(C)CCC[C@]2(C=O)[C@@H]1CC[C@@]13C[C@@H](CC[C@H]12)[C@@](O)(CO)C3,Ratio,HMy2.C1R [3],0.685
same,Ratio,HMy2.C1R [4],0.301
same,pIC50,HMy2.C1R [5],4.88
same,Ratio,HMy2.C1R [6],0.525
same,Ratio,HMy2.C1R [7],0.791
same,Ratio,HMy2.C1R [8],0.455
CC1(C)CCC[C@]2(C)[C@@H]1CC[C@@]13C[C@@H](CC[C@H]12)[C@](C)(O)C3,inhibition,HMy2.C1R [1],inactive
C=C1[C@H](O)CC[C@@H]2[C@@]3(C)CC[C@](C)(O)C[C@@H]3CC[C@@]12C,Activity,HMy2.C1R [2],Dose-dependent effect
C[C@]12CCC[C@@]3(COC1=O)[C@@H]1[C@@H]4C[C@@H]5C[C@@]1(CC[C@@H]32)C[C@]5(C)O4,inhibition,HMy2.C1R [1],inactive
CC1(C)CCC[C@]2(C(=O)O)[C@@H]1CC[C@@]13C[C@@H](CC[C@H]12)[C@](C)(O)C3,inhibition,HMy2.C1R [1],inactive
C=C[C@](C)(O)CC[C@@H]1C(=C)CC[C@@H]2C(C)(C)C[C@@H](O)C[C@@]12C,Ratio,HMy2.C1R [3],0.812
same,Ratio,HMy2.C1R [4],0.39
same,pIC50,HMy2.C1R [5],4.50
same,Ratio,HMy2.C1R [6],0.761
same,Ratio,HMy2.C1R [7],0.934
same,Ratio,HMy2.C1R [8],0.648
C[C@]12CCC[C@@]3(COC1=O)[C@@H]1CC[C@@H]4C[C@@]1(CC[C@@H]32)C[C@@]4(C)O,Ratio,HMy2.C1R [3],0.809
same,Ratio,HMy2.C1R [4],0.6
same,pIC50,HMy2.C1R [5],4.25
same,Ratio,HMy2.C1R [6],0.762
same,Ratio,HMy2.C1R [7],0.849
same,Ratio,HMy2.C1R [8],0.683
C[C@]12CCC[C@]3(COC1=O)[C@@H]2C[C@H](O)[C@@]12C[C@@H](CC[C@]13O)[C@](C)(O)C2,inhibition,HMy2.C1R [1],inactive
C[C@@]12CC[C@@H](O)[C@@](C)(C(=O)O)[C@H]1CC[C@@]13C[C@@H](CC[C@H]12)[C@@](O)(CO)C3,inhibition,HMy2.C1R [1],inactive
CC1(C)CCC[C@]2(C(=O)O)[C@@H]1CC[C@@]13C[C@@H](CC[C@H]12)[C@@](O)(CO)C3,inhibition,HMy2.C1R [1],inactive
